Hits are enriched below; roughly 1.9% of the tested compounds scored in any of these assays.
NadD block – inhibitors of S. aureus NadD, primary screen, biochemical, colorimetric, uHTS; Nicotinate-nucleotide adenylyltransferase NadD (Staphylococcus aureus N315); 360,000 compounds, 0.78% hits; AID 602399, 2012; inhibition, % at 20 µM; purified NadD enzyme, colorimetric absorbance read-out; in the data active means inhibition above about 26%
IMP-1 inh – IMP-1 metallo-beta-lactamase inhibitors, primary screen, biochemical, epi-absorbance readout, Pseudomonas aeruginosa enzyme | purified IMP-1, nitrocefin hydrolysis, epi-absorbance fluorescence | inhibition, % at 5.6 µM | 290,000 compounds, 0.45% hits | AID 1556, 2009 | metallo-beta-lactamase IMP-1 (Pseudomonas aeruginosa);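 active means inhibition above the mean plus 3 SD of all compounds in the same screening run, cut at about 4.5% in these data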;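 further: 0% = IMP-1 with DMSO and 100% = DMSO wells lacking enzyme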
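Test system: recombinant IMP-1 enzyme, purified / Medium: HEPES buffer pH 7.1 with ZnSO4 and Brij 35 / Doses: single dose, 5.6 µM / Times: 25 °C, 15 min preincubation, 25 min reaction / Detection: Epi-absorbance via hydrolysed-nitrocefin quenching of white-plate fluorescence, 480/530 nm, EDTA stop / Evaluation: percent inhibition from optical density relative to buffer-blank wells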
VIM-2 inh – VIM-2 metallo-beta-lactamase inhibitors, primary screen, biochemical, epi-absorbance readout, Pseudomonas aeruginosa enzyme. purified VIM-2, nitrocefin hydrolysis, epi-absorbance fluorescence. inhibition, % at 5.6 µM. 290,000 compounds, 0.89% hits. AID 1527, 2009;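 active means inhibition above the mean of all tested compounds plus 3 SD, cutoff set per screening run, cut at about 7.5% in these data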;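 further: red hydrolysis product quenches plate fluorescence so inhibitors raise well fluorescence; 0% = enzyme with DMSO and 100% = DMSO without enzyme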
core dimer inh – inhibitors of HCV core protein dimerization, primary screen, biochemical, TR-FRET, high-throughput; TR-FRET GST/Flag-core106 dimerization, 1536-well; 300,000 compounds, 0.33% hits; inhibition, % at 5 µM;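 active means inhibition above the mean of all tested compounds plus 3 SD, set per screening campaign, cut at about 45% in these data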
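System: GST-tagged and Flag-tagged HCV core protein residues 1-106 / Input: core106 proteins, GST 13.5 nM and Flag 17 nM / Buffer or medium: KF-containing HEPES buffer, pH 7.45, DTT, CHAPS, BSA / Probe or stimulus: Eu-anti-GST and XL665-anti-Flag labelled anti-tag antibodies / Schedule: 4 h, 22.5 °C incubation / Technique: TR-FRET 671 and 617 nm emission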
Starred values were filed as active, the others as inactive; . = no result given.

SMILES | NadD block | IMP-1 inh | VIM-2 inh | core dimer inh
Cc1ccc(C(=O)N(Cc2cccnc2)Cc2cc3cc(C)ccc3n3nnnc23)cc1 | 9.8 | -3.2 | -3.5 | 5.4
Cc1cc(Nc2cccc(Cl)c2Cl)n2ncnc2n1 | -7.4 | -0.4 | 2.3 | .
COc1ccc(-c2cc(C(F)(F)F)n3nc(C(=O)N4CCCC4)cc3n2)cc1 | 2.3 | -1.9 | -0.9 | 1.5
COc1ccc(-c2n[nH]c(=S)n2-c2ccccc2C)cc1OC | 8.1 | -3.1 | -0.3 | 5.0
COc1ccc(Nc2cc(C)nc3ncnn23)cc1Cl | -13.7 | -4.5 | 9.4* | 3.2
Cc1ccc(C)c(N2CCN(CCCc3ccccc3)CC2)c1 | -4.8 | -2.5 | -1.9 | .
O=c1cc(CN2CCN(c3ccccc3)CC2)c2cc(O)c(-c3ccccc3)cc2o1 | 18.6 | 0.4 | -1.4 | 20.8
O=C(O)C1=C(C(=O)Nc2ccc(F)c(Cl)c2)CCCC1 | 3.9 | 10.3* | 4.3 | -1.1
Nc1[nH]n2c(=O)c3c(nc2c1N=Nc1ccc(Cl)cc1)CCCC3 | 31.8* | -4.2 | -1.4 | 6.5
O=C(Nc1nn[nH]n1)C12CC3CC(CC(C3)C1)C2 | 10.7 | -0.9 | 9.0* | 8.7
COc1c(F)c(F)c(C(=O)Nc2ccccc2N2CCN(C(C)=O)CC2)c(F)c1F | 6.0 | -1.1 | -1.4 | 47.3*
CC1(C)Cc2c(C#N)c(NCc3ccco3)nc(-c3ccco3)c2CO1 | -3.7 | -1.3 | -0.1 | 51.7*
Cc1ccc(Oc2nnc(-c3cccs3)c3ccccc23)cc1 | 5.5 | 0.2 | -0.3 | -1.1
CCc1cc(=O)oc2cc(C)cc(OC(=O)c3ccco3)c12 | 3.9 | -2.6 | 11.0* | 0.4
C=CCn1c(SCC(=O)N2CCCC2=O)nc2sc(CC)cc2c1=O | -1.0 | . | . | .
COC(=O)c1ccc2nc(-c3ccc(F)cc3)c(Cc3ccsc3)n2c1 | -1.5 | . | . | .
CCOC(=O)C1CCN(S(=O)(=O)c2ccc3[nH]c4c(c3c2)CCCC4)CC1 | -6.7 | 0.5 | 8.1* | 8.7
Cc1cccn2c(=O)c3cc(C(=O)NCC4CCCO4)c(=N)n(Cc4cccnc4)c3nc12 (stereo not drawn) | 2.1 | -2.6 | 1.9 | 5.5
O=C1c2ccc(-c3ccc(F)cc3OCc3ccccc3)cc2S(=O)(=O)c2cccc(C(=O)N3CCN(c4ncc(Br)cn4)CC3)c21 | 57.5* | . | . | .
Cc1c(Cc2ccccc2)sc(/N=C/c2c(O)ccc3ccccc23)c1C(N)=O | 35.8* | -3.4 | -4.8 | 32.9
COc1ccccc1Cn1c(-c2ccco2)nc2nc3ccccc3nc21 | -3.1 | -1.7 | -1.1 | 8.3
CCOC(=O)c1sc(NC(=O)c2ccoc2C)c(C(N)=O)c1C | -0.8 | -0.4 | 8.0* | 4.2
CCOC(CNC(=O)c1cccn2c(=O)c3cc(Cl)ccc3nc12)OCC | -8.9 | -1.6 | -2.5 | 3.9
COc1ccc(OC)c(N/C=C/C(=C(C#N)C#N)N(C)C)c1 | -1.5 | 0.4 | 3.1 | -0.6
CCCOC(=O)c1cc(NC(=O)/C=C/c2ccccc2)ccc1O | -8.6 | -4.5 | -3.6 | 6.3
SMILES | NadD block | IMP-1 inh | VIM-2 inh | core dimer inh
CCCNC(=O)C[C@@H]1C[C@@H]2c3cc(NS(=O)(=O)c4ccc(OC)cc4)ccc3O[C@@H]2[C@@H](CO)O1 | -6.2 | . | . | .
COc1ccc(Cc2nnc(NC(=O)Cc3cccs3)s2)cc1OC | 1.7 | 1.4 | -0.5 | 74.1*
O=C(O)c1cc(N/N=C/c2cccc3ccccc23)ccc1Cl | -6.1 | -1.4 | 0.3 | -3.0
CN(/N=C\c1ccc(O)c(O)c1)c1nc(-c2ccccc2)cc(-c2ccccc2)n1 | 33.3* | -1.3 | -4.2 | 9.8
O=S(=O)(c1cccc(C(F)(F)F)c1)N1CCN(CC(O)COCc2ccccc2)CC1 (stereo not drawn) | -3.0 | . | . | .
CN(C)c1ccc(C=c2c3cc([N+](=O)[O-])ccc3n3c2cc(-c2ccccc2)[n+]3C)cc1 | 48* | . | . | .
COc1ccc2c(c1)OC[C@H]1[C@H]2N2C(=O)c3cc(OC)c(OC)cc3NC(=O)[C@@]2(C)[C@H]1c1ccccc1 | -13.5 | . | . | 46.2*
COc1cc(/C=C2/SC(=S)N(CC(=O)O)C2=O)ccc1OCC(=O)Nc1ccc(C)c(C)c1 | 30.4* | 7.5* | -0.8 | 7.3
Cc1ccc(Nc2nc(N)nc(CSc3nc(C)cc(C)n3)n2)cc1 | -1.2 | 4.9* | 0.7 | -5.6
CCN1CCN(CC(O)COc2ccc(C)c(C)c2)CC1 (stereo not drawn) | -0.4 | -3.6 | -4.3 | -2.2
CC(=O)n1cc([C@@H]2C=C(C(=O)O)O[C@H](OCc3ccc(CO)cc3)C2)c2ccccc21 | -3.5 | -0.9 | 8.8* | 1.4
O=C(Nc1oc2ccccc2c(=O)c1-c1ccc(Br)cc1)c1ccco1 | 18.0 | -1.7 | -2.2 | 63.1*
Cc1ccc2oc(-c3cccc(NC(=S)NC(=O)c4cccs4)c3)nc2c1 | -2.7 | -4.6 | -2.0 | -1.4
CCc1[nH]nc2c1C1(CCN(C(=O)c3ccccc3)CC1)C(C#N)=C(N)O2 | 0.8 | -9.2 | 10.8* | -0.4
COc1ccccc1N1CCc2c(C)nc3c(OC)cccc3c21 | -3.7 | -2.3 | 12.0* | 2.9
COc1cc(Cl)c(C)cc1NC(=O)COc1ccc(C)nc1[N+](=O)[O-] | -4.8 | . | . | .
CCN(CC)c1ccc(NC(=O)CCS(=O)(=O)c2ccc(Br)cc2)c(C)c1 | -2.1 | 23.9* | -2.2 | -13.4
COc1cccc2c(=O)c3c([nH]c12)OC(C)(C)C3 | -8.1 | . | . | 7.7
CCOC(=O)N1CCN(C(=S)NC(=O)c2cncc(Br)c2)CC1 | 0.5 | 5.4* | -5.8 | 3.1
COc1ccc(C(=O)NCCCN2CCOCC2)cc1OC | 4.4 | -2.3 | -3.2 | 0.2
Cc1c(C(=O)NCc2cccs2)oc2ccc(Br)cc12 | -7.1 | 5.3* | 1.4 | 2.9
CS(=O)(=O)c1ccc(-c2nnc(NC(=O)c3cccc(N4C(=O)CCC4=O)c3)o2)cc1 | 1.2 | . | . | 1.3
O=C(CN(Cc1ccco1)C(=O)c1cccc(F)c1)Nc1ccccc1C(F)(F)F | -9.7 | . | . | .
O=C(O)C(Cc1ccccc1)N1C(=O)c2cccc3cccc(c23)C1=O (stereo not drawn) | -1.1 | -3.0 | 9.4* | -0.6
Cc1sc2ncn(CC(=O)NCc3ccco3)c(=O)c2c1-c1ccc(F)cc1 | 4.3 | -4.7 | -1.5 | 29.1
CCCc1ccc(O)c(N=Cc2cc(Br)cc(OCC)c2O)c1 | 12.3 | 5.5* | -1.7 | 5.3
O=C(Nc1cccc(F)c1)NC1(C(=O)N2CCOCC2)CCCCC1 | -4.1 | -2.5 | 0.7 | 4.6
C#CCN1C(=O)S/C(=C\c2ccc(-c3ccc(Cl)c(C(=O)O)c3)o2)C1=O | 1.3 | -3.1 | 9.3* | -8.6
CCCOc1ccc(-c2nc(=S)[nH][nH]2)cc1 | 2.3 | 35.3* | 6.3 | 0.0
O=C(NCc1cccs1)C1CCCN(c2nc3ccccc3o2)C1 (stereo not drawn) | -5.5 | 4.8* | 0.8 | -0.8

Source: PubChem BioAssay (several laboratories)
